Data on 4 compounds can be found in ChEMBL document CHEMBL5154684 (J Med Chem, 2022).

Data set [1] has as its target Rho-associated protein kinase 2 (Homo sapiens, UniProt O75116). Put plainly: Inhibition of ROCK2 (unknown origin) using KEAKEKRQEQIAKRRRLSSLRASTSKSGGSQK-peptide as substrate incubated for 30 mins in presence of [gamma-33P]-ATP.
The species named for the next data set is Homo sapiens. Put plainly: Selectivity ratio of CD for Nrf2 activation in HEK293T cells to IC50 for inhibition of ROCK2 (unknown origin). It counts as cell-based. In a few lines: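 Ratio of CD to ROCK2 IC50. CD is the concentration doubling ARE-luciferase over basal in transfected HEK293T cells after 16 h. […] Reactions were stopped with orthophosphoric acid and captured on P81 filters.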

The target of data set [2] is T1, Nuclear factor erythroid 2-related factor 2 (Homo sapiens) (UniProt Q16236).
T1 sequence (whole entry): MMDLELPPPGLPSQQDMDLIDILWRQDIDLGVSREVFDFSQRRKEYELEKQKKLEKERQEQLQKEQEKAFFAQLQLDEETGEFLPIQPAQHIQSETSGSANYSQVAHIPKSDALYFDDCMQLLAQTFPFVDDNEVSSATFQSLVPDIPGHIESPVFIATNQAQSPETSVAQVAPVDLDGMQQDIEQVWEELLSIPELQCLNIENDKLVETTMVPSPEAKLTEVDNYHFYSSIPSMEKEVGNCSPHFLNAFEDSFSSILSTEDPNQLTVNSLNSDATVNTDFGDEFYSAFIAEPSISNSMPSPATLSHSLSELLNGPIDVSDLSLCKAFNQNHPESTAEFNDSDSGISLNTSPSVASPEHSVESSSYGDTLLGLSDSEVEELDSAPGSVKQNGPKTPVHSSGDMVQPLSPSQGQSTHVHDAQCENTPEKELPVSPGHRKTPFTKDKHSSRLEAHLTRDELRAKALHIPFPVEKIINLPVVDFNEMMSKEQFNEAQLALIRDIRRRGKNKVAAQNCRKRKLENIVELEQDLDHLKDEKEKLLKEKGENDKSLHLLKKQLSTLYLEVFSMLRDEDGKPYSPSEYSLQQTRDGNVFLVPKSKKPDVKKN
Nature of the data set: Activation of Nrf2 transcriptional activity in HEK293T cells transfected with TK-Renilla reporter vector and cotransfected with ARE-LUC vector measured after 16 hrs by dual-luciferase reporter gene assay. It counts as cell-based. The settings on record: filed as activator, dose 6-60 µM, DDE = dose-dependent effect. In outline: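 HEK293T cells were seeded and cultured 16 h, then co-transfected by calcium phosphate with 3×ARE-LUC and TK-Renilla. […] Lysates were read by dual-luciferase. Triplicates, at least twice. CD is the concentration that doubles luciferase over basal.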
A general note: In a reporter assay the amount or activity of a reporter protein is the signal.

Data set [3] addresses T2, Nuclear factor erythroid 2-related factor 2 (Mus musculus) (UniProt Q60795).
T2 sequence (whole entry): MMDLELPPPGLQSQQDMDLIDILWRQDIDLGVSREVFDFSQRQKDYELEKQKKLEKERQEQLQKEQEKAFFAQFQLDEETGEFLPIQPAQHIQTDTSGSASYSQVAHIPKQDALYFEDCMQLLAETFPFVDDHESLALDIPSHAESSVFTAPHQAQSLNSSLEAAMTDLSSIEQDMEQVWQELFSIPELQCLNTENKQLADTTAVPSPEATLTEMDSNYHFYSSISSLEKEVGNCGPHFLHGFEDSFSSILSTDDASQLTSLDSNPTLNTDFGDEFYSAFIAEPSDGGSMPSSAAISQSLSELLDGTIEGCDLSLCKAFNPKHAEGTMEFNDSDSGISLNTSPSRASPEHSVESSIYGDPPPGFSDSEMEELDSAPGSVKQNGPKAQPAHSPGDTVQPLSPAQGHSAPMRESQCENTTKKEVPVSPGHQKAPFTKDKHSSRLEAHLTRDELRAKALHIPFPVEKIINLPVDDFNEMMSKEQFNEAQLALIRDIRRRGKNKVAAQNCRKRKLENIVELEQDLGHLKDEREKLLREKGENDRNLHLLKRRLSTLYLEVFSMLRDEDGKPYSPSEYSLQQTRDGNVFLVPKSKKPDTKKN
Put plainly: Activation of Nrf2 transcriptional activity in KEAP1+/+ mouse embryonic fibroblast cells assessed as increase in HMOX1 mRNA levels at 20 uM by RT-qPCR analysis. In kind it is cell-based. The note with it: filed as activator, time 4-24 hrs, TDE = time-dependent effect. In a few lines: (§1)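 Keap1+/+ and Keap1–/– MEFs were grown in DMEM with 10% FBS and treated at 20 μM for 4, 8 and 24 h. HMOX1 and NQO1 mRNA measured by qRT-PCR, normalized to β-actin mRNA. n = 4 ± S.E.M., experiments done twice; two-way ANOVA with Bonferroni post hoc.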
(In qPCR the cycle at which signal appears reflects the starting amount.)

In data set [4] the target is T1, Nuclear factor erythroid 2-related factor 2 (Homo sapiens). Put plainly: Induction of Nrf2 signalling pathway in human lymphoblast assessed as increase in Nrf2 protein level at 20 uM measured after 24 hrs by immunoblot analysis. In kind it is cell-based. The settings on record: Lymphoblastoid cell, filed as activator.
For data set [5] the target is unchanged. Put plainly: Activation of Nrf2 transcriptional activity in human SH-SY5Y cells assessed as induction of accumulation of Nrf2 in nucleus at 20 uM incubated for 30 to 240 mins by Immunoblotting analysis. In kind it is cell-based. The settings on record: filed as activator, time 60-240 min, in the assay text read “60 to 240 mins” for “30 to 240 mins”. In a few lines: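 SH-SY5Y cells treated at 20 μM for 1, 2 and 4 h. Cytosolic and nuclear fractions were prepared by hypotonic NP-40 lysis followed by a nuclear extraction buffer. […] Duplicate, at least twice.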
(A western blot detects proteins with antibodies after separation by electrophoresis.)

Data set [6] shares this target. Put plainly: Activation of Nrf2 transcriptional activity in human SH-SY5Y cells assessed as increase in NQO1 protein levels at 20 uM incubated for 24 hrs by immunoblot analysis. It counts as cell-based. The note with it: filed as activator. In outline:
(§2)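 SH-SY5Y cells exposed to 20 μM for 4, 8 and 24 h. […] Densitometry normalized to β-actin. Duplicate, at least twice; one-way ANOVA with Tukey post-test.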

The target is the same in data set [7]. Nature of the data set: Induction of Nrf2 signalling pathway in human lymphoblast assessed as increase in NQO1 protein level at 20 uM measured after 24 hrs by immunoblot analysis. In kind it is cell-based. The note with it: Lymphoblastoid cell, filed as activator.
For data set [8] the target is unchanged. Put plainly: Induction of Nrf2 signalling pathway in ALS patient derived human lymphoblasts harboring SOD1 mutation assessed as increase in HMOX1 mRNA level at 20 uM measured after 24 hrs by RT-qPCR analysis. In kind it is cell-based. The settings on record: Lymphoblastoid cell, filed as activator. In outline: (§3)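 EBV-immortalized lymphoblastoid lines from controls, sALS and SOD1-ALS patients were grown in RPMI-1640 with 10% FBS. They were seeded at 1 × 10^6 cells/mL, serum-starved 12 h, then treated at 20 μM for 24 h. HMOX1 and NQO1 mRNA measured by qRT-PCR, normalized to β-actin mRNA. n = 6–7 controls, 5–6 sALS, 4 SOD1-ALS, ± S.E.M.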

Data set [9] has the same target. Put plainly: Induction of Nrf2 signalling pathway in human lymphoblast assessed as increase in NQO1 mRNA level at 20 uM measured after 24 hrs by RT-qPCR analysis. It counts as cell-based. The note with it: Lymphoblastoid cell, filed as activator. In outline: as §3
Data set [10] has as its target T2, Nuclear factor erythroid 2-related factor 2 (Mus musculus). Nature of the data set: Activation of Nrf2 transcriptional activity in KEAP1+/+ mouse embryonic fibroblast cells assessed as increase in NQO1 mRNA levels at 20 uM by RT-qPCR analysis. It counts as cell-based. The note with it: filed as activator, time 4-24 hrs, TDE = time-dependent effect. In a few lines: as §1

The target in data set [11] is T3, Albumin (Homo sapiens, UniProt P02768). Nature of the data set: Binding affinity to human serum albumin assessed as association constant by Scatchard equation. In kind it is ADME. The settings on record: isolated protein.
T3 sequence (P02768 whole entry): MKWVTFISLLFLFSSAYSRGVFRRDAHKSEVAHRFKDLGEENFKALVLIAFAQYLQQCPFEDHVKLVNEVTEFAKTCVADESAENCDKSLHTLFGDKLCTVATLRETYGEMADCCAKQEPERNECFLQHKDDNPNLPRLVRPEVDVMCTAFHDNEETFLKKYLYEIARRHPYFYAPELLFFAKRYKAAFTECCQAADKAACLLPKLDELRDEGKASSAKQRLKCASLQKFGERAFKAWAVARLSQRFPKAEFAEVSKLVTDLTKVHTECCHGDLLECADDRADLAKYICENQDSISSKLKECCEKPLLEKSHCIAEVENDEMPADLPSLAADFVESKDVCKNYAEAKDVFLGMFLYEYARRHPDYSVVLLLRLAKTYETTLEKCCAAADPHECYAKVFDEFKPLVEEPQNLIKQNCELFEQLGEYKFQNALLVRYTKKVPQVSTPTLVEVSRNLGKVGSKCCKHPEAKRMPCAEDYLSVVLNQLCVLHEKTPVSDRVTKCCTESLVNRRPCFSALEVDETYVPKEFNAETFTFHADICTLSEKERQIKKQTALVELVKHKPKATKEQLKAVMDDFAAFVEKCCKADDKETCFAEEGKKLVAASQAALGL
Data set [12] addresses T1, Nuclear factor erythroid 2-related factor 2 (Homo sapiens). Put plainly: Induction of Nrf2 signalling pathway in human lymphoblast assessed as increase in HMOX1 protein level at 20 uM measured after 24 hrs by immunoblot analysis. In kind it is cell-based. The settings on record: Lymphoblastoid cell, filed as activator.
Data set [13] addresses T2, Nuclear factor erythroid 2-related factor 2 (Mus musculus). Put plainly: Activation of Nrf2 transcriptional activity in KEAP1-/- mouse embryonic fibroblast cells assessed as increase in HMOX1 mRNA levels at 20 uM measured upto 24 hrs by RT-qPCR analysis. In kind it is cell-based. The settings on record: filed as activator. In a few lines: as §1
A short description of data set [14]: Stability in pooled human liver microsomes assessed as intrinsic clearance at 8 uM in presence of NADPH measured upto 60 mins by HPLC-MS analysis. The note with it: 1 h. It counts as ADME, Microsome.
The target of data set [15] is Keap1/Nrf2 (Homo sapiens) (UniProt Q16236+Q14145). Nature of the data set: Inhibition of Nrf2 (unknown origin)/KEAP1 (unknown origin) protein-protein interaction by measuring inflection temperature at 100 uM by differential scanning fluorimetry. In kind it is protein assay.
Keap1/Nrf2 (Homo sapiens), sequence (Q14145 whole entry, looked up, one chain of several): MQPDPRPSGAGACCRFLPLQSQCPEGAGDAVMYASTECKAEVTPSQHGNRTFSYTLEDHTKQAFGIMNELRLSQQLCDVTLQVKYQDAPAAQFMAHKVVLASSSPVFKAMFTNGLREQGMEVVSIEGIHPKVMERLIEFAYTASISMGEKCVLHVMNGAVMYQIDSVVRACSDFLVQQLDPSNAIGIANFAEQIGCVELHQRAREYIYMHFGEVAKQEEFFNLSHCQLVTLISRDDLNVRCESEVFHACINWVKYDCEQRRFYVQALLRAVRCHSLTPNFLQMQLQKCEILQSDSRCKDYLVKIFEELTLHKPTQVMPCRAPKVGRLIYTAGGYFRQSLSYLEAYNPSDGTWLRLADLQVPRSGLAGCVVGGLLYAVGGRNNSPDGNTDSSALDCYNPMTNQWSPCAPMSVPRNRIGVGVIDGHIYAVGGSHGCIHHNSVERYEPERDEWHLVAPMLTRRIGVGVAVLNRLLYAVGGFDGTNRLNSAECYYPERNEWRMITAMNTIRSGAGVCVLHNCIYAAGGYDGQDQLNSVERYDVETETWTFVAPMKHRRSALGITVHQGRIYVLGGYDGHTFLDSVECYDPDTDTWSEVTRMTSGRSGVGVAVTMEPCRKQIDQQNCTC
Data set [16] addresses T1, Nuclear factor erythroid 2-related factor 2 (Homo sapiens). Put plainly: Activation of Nrf2 transcriptional activity in human SH-SY5Y cells assessed as increase in HMOX1 mRNA expression at 20 uM by RT-qPCR analysis. In kind it is cell-based. The settings on record: filed as activator, time 4-24 hrs, TDE = time-dependent effect. In a few lines: (§4)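 SH-SY5Y cells (DMEM/Ham's F12, 10% FBS) were treated at 20 μM for 4, 8 and 24 h. HMOX1 and NQO1 mRNA measured by qRT-PCR, normalized to β-actin mRNA. Mean of n = 4 ± S.E.M., experiments done twice.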

Data set [17] shares this target. Nature of the data set: Activation of Nrf2 transcriptional activity in human SH-SY5Y cells assessed as increase in HO-1 protein levels at 20 uM incubated for 24 hrs by immunoblot analysis. In kind it is cell-based. The note with it: filed as activator. In a few lines:
as §2

The target is the same in data set [18]. Put plainly: Induction of Nrf2 signalling pathway in ALS patient derived human lymphoblasts harboring SOD1 mutation assessed as increase in NQO1 protein level at 20 uM measured after 24 hrs by immunoblot analysis. The settings on record: Lymphoblastoid cell, filed as activator. In kind it is cell-based.
Data set [19] deals with T3, Albumin. Put plainly: Binding affinity to human serum albumin assessed as Stern-Volmer quenching constant by Stern-Volmer plot analysis. In kind it is ADME. The settings on record: isolated protein.
Data set [20] concerns the target T1, Nuclear factor erythroid 2-related factor 2 (Homo sapiens). Put plainly: Induction of Nrf2 signalling pathway in ALS patient derived human lymphoblasts harboring SOD1 mutation assessed as increase in NQO1 mRNA level at 20 uM measured after 24 hrs by RT-qPCR analysis. It counts as cell-based. The settings on record: Lymphoblastoid cell, filed as activator. In a few lines: as §3

The target is the same in data set [21]. Put plainly: Activation of Nrf2 transcriptional activity in human SH-SY5Y cells assessed as increase in NQO1 mRNA expression at 20 uM by RT-qPCR analysis. The settings on record: filed as activator, time 4-24 hrs, TDE = time-dependent effect. It counts as cell-based. In outline:
as §4

Data set [22] has the same target. Nature of the data set: Induction of Nrf2 signalling pathway in human lymphoblast assessed as increase in HMOX1 mRNA level at 20 uM measured after 24 hrs by RT-qPCR analysis. In kind it is cell-based. The note with it: Lymphoblastoid cell, filed as activator. In a few lines:
as §3

The target is the same in data set [23]. Nature of the data set: Induction of Nrf2 signalling pathway in ALS patient derived human lymphoblasts harboring SOD1 mutation assessed as increase in HMOX1 protein level at 20 uM measured after 24 hrs by immunoblot analysis. It counts as cell-based. The note with it: Lymphoblastoid cell, filed as activator.

Structures are written as SMILES. The source made the active and inactive calls. The calls are words filed in the database; no cut-off is given here.

Rho-associated protein kinase 2, sequence (O75116 whole entry): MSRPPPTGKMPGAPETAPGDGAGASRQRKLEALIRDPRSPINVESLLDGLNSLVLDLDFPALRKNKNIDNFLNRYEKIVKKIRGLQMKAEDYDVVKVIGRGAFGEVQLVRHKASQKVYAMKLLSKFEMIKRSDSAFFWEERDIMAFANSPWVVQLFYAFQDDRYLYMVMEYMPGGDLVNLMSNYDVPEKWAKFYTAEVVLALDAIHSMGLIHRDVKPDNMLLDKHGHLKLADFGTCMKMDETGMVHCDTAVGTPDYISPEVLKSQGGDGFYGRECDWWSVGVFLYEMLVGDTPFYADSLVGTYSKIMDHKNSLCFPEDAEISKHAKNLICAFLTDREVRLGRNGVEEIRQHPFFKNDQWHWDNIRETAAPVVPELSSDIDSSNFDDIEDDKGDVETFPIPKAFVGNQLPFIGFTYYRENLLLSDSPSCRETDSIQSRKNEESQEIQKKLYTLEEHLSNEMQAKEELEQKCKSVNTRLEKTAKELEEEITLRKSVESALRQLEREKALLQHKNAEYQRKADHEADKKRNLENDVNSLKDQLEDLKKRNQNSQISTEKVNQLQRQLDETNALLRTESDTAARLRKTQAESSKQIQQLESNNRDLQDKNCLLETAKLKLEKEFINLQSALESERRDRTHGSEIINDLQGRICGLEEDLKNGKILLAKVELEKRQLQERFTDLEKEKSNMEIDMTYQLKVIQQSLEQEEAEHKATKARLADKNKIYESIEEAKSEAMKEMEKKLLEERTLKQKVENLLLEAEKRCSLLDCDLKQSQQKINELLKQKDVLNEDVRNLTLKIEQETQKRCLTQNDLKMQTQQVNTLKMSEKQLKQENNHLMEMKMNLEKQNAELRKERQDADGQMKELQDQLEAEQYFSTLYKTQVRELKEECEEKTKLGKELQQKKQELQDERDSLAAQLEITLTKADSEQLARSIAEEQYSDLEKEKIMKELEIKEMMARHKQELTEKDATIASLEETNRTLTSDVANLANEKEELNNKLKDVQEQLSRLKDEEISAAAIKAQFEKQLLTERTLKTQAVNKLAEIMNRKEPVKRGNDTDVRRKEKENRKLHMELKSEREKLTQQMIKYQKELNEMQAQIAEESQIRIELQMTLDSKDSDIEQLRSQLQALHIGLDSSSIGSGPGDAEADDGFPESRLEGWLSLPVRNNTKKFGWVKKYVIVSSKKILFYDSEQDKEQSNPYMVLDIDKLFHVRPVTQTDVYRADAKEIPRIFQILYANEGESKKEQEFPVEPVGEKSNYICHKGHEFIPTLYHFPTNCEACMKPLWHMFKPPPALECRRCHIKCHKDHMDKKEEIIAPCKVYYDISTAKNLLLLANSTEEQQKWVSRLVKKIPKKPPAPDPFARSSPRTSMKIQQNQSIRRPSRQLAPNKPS

With `COc1cc(CCC(=O)N2CCN(S(=O)(=O)c3cccc4cnccc34)CC2)ccc1O`, the half-inhibitory concentration (IC50) in data set [1] was more than 10 µM.
Take `O=C(CCc1ccc(O)c(O)c1)N1CCN(S(=O)(=O)c2cccc3cnccc23)CC1`: the Selectivity ratio in the data set listed under Homo sapiens stood at 46.9. Also, in data set [2], the Activity result is “Dde”.
For `O=C(/C=C/c1ccc(O)c(O)c1)N1CCCN(S(=O)(=O)c2cccc3cnccc23)CC1` the same measures were 5.2 and “Dde”.
On to `O=C(CCc1ccc(O)c(O)c1)N1CCCN(S(=O)(=O)c2cccc3cnccc23)CC1`, for which the Activity entry was “Tde” in data set [3]; “Dde” in data set [2]; “Tde” in [10]; “Tde” in data set [16]; “Tde” in [21]. The result in data set [4], in data set [5], in data set [6], in data set [7], in [8] and in data set [9] was Active. Further, the outcome in data set [12], in data set [13], in data set [17], in data set [18], in [20] and in [22] was Active. Also, the result in [23] was Active. For the same compound, the Selectivity ratio in the data set listed under Homo sapiens is 1.4. Further, the ka at Albumin [11] is 7.94 10^5L/mol. Further, the CLint in data set [14] was determined as 15.3 µL/min/mg. In addition, the deltaT in [15] was determined as 0.2 °C. Also, the KSV on Albumin [19] was 1.68 10^5L/mol.

As a reminder, the IC50 is the midpoint of a concentration-inhibition curve.
